Measured values of several laboratories.
Each line is one published result; the experiments were not run side by side.
Target: Serine/threonine-protein kinase DCLK2 (DCLK2, Homo sapiens, UniProt Q8N568)
Sequence (Q8N568 1-766, as in one of the studies): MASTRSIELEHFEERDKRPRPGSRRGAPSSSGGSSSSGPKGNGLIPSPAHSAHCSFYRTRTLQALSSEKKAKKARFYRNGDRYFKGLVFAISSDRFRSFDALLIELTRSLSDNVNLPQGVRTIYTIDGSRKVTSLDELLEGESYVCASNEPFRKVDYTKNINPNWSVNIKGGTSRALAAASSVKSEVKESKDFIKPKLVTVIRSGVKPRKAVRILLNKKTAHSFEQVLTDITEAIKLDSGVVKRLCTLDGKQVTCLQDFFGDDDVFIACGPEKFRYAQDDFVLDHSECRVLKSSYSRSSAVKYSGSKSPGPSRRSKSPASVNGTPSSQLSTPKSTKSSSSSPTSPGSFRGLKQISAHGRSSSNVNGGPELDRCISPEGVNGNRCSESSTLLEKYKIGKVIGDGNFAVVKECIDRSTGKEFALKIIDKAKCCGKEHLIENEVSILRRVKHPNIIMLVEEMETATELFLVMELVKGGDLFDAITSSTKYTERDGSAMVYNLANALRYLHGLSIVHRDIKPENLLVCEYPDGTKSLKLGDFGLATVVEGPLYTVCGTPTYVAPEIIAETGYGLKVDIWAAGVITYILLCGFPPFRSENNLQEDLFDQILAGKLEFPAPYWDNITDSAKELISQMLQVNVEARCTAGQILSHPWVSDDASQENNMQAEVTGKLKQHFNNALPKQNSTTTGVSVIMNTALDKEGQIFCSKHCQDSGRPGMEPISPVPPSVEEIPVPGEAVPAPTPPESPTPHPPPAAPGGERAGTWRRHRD

| SMILES | test | setting | endpoint | value |
| --- | --- | --- | --- | --- |
| CC(C)(C)c1nc2c(s1)c1nc(N)ncc1c1ccc(NS(=O)(=O)c3c(F)cccc3F)c(F)c12 | enzyme activity, inhibitor, radiometric | 1 µM | remaining activity | 90% |
| COc1ccc2c(c1)O[C@H](c1ccc(OC)c(OC)c1)C[C@@H]2NC(=O)C1(c2ccc3c(c2)OC(F)(F)O3)CC1 | cell-free assay, competition with immobilised ligand | 1 µM | remaining binding | 98% |
| COc1cc2c(N3CCN(C(=O)Nc4ccc(OC(C)C)cc4)CC3)ncnc2cc1OCCCN1CCCCC1 | cell-free assay | 0.5 µM | remaining signal | 103% |
| Cn1cncc1C1=CN(c2ncnc3[nH]cnc23)CCS1 | enzyme activity, inhibitor, radiometric | 50 nM | inhibition | 12.8% |
| O=C(Nc1cnn(-c2csc(C(=O)NC3COC3)c2)c1)Nc1ccccc1Cl | enzyme activity, inhibitor | 5 µM | remaining activity | 99.9% |
| COc1cc(Cl)c(C(=O)N[C@@H](CN[C@H]2CC[C@@H](N)CC2)Cc2ccc(C#N)cc2)cc1-c1ccc(CN[C@H](C)c2ccc(C)cc2)o1 | enzyme activity, inhibitor | 1 µM | remaining activity | 96% |
| Cc1ccc(NC(=O)c2ccc(CN3CCN(C)CC3)cc2)cc1Nc1nc(-c2cccnc2)cs1 | cell-free assay | 0.5 µM | remaining signal | 102% |
| Cc1ccc(NC(=O)c2ccc(C)c(C(F)(F)F)c2)cc1C#Cc1nn(C2CCC(O)CC2)c2ncnc(N)c12 (stereo not shown) | cell-free assay | 10 µM | remaining signal | 102% |
| CNC(=O)Nc1ccc2c(c1)[C@@]1(CC2)OC(=O)N(CC(=O)N(Cc2ccc(F)cc2)[C@@H](C)C(F)(F)F)C1=O | cell-free assay, competition with immobilised ligand | 1 µM | remaining binding | 89% |
| CCN(CC)c1ccc(C2=NNC(=O)CC2C)cc1[N+](=O)[O-] (stereo not shown) | enzyme activity, inhibitor | 10 µM | remaining activity | 102% |
| Cc1sc(C(=O)NC2COC2)cc1-n1cc(NC(=O)Nc2c(F)cccc2Cl)cn1 | enzyme activity, inhibitor | 10 µM | remaining activity | 107% |
| N#Cc1ccc(Nc2ccc3[nH]c(=O)[nH]c3c2)c(Cl)c1 | cell-free assay, competition with immobilised ligand | 1 µM | remaining binding | 100% |
| Cc1ccc(Nc2nccc(N(C)c3ccc4c(C)n(C)nc4c3)n2)cc1S(N)(=O)=O | enzyme activity, inhibitor | 10 µM | inhibition | -19% |
| CCCOc1ccc(OC)c(F)c1C(=O)c1ccc(C(=O)N[C@@H]2CNC[C@H]2NC(=O)c2ccc3[nH]ncc3c2)cc1 | enzyme activity, inhibitor | 10 µM | remaining activity | 33% |
| CCN(CC)CCNC(=O)c1c(C)[nH]c(/C=C2\C(=O)Nc3ccc(F)cc32)c1C | enzyme activity, inhibitor | 10 µM | inhibition | 69% |
| CCCOc1ccc([C@H]2[C@H](C(=O)O)[C@@H](c3ccc4c(c3)OCO4)CN2CC(=O)Nc2c(CC)cccc2CC)cc1 | cell-free assay, competition with immobilised ligand | 1 µM | remaining binding | 77% |
| CC(C)(O)[C@H]1CC[C@H](Nc2ccc3ncc(-c4cccc(C(F)(F)F)c4)n3n2)CC1 | enzyme activity, inhibitor | 1 µM | remaining activity | 95.3% |
| COc1cc2ncnc(Nc3ccc(Oc4ccccc4)cc3C)c2cc1OC | enzyme activity, inhibitor | 1 µM | inhibition | 1% |
| O=C1Nc2ccc(Cl)cc2C1=Cc1cc(Cl)c(O)c(Cl)c1 | cell-free assay | 0.5 µM | remaining signal | 98% |
| Cn1nc(C(=O)NCc2ccc(C(=O)O)cc2)cc1-c1ccc2[nH]ccc2c1 | cell-free assay, competition with immobilised ligand | 0.1 µM | remaining binding | 92% |
| CNC(=O)c1cc(Oc2ccc(NC(=O)Nc3ccc(Cl)c(C(F)(F)F)c3)cc2)ccn1 | cell-free assay | 0.5 µM | remaining signal | 102% |
| Nc1cnc(N2CCc3cc(S(=O)(=O)Nc4c(F)cc(Cl)cc4F)cc(N4CCCC4=O)c32)nc1 | cell-free assay, competition with immobilised ligand | 1 µM | remaining binding | 100% |
